Experimental data published in article PMC3268052 (Journal of Molecular Biology, 2011).
Read-outs that look alike come from different tables or passages of the source. Each block holds one molecule with its values, some of them ahead of it.

What was measured:
PKR [1] = molecular target: T1, PKR (Homo sapiens, UniProt P19525); format: binding
In short: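 PKR was purified via heparin–Sepharose then hydroxyapatite and titrated into 15 nM BODIPY-labeled heparin oligosaccharides (dp2–dp8) in AU75 buffer, pH 7.5, 20 °C; NaCl was raised to 100 or 125 mM where noted. Excitation 488 nm and emission 515 nm, 6 nm bandwidths. Each point averages three 5-s background-corrected reads, with 5 min equilibration. Kd came from a hyperbolic fit, and fold-difference is the ratio of Kd values.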

PKR [2] = molecular target: T1, PKR; experiment: Fluorescence anisotropy competition of bdp8 with unlabeled dp8; format: binding; settings: competition of 500 nM bdp8 + 500 nM PKR with unlabeled ligand
In short: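 Unlabeled heparin oligosaccharide was titrated against 500 nM BODIPY-labeled oligosaccharide plus 500 nM PKR. Run in AU75 buffer (75 mM NaCl, 20 mM Hepes, 0.1 mM EDTA, 0.1 mM TCEP, pH 7.5) at 20 °C. Anisotropy read at excitation 488 nm and emission 515 nm, with 5 min equilibration between points. The competition curve was fitted to yield Kd, which sets the fixed β11 value.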

PKR [3] = molecular target: T1, PKR; experiment: Sedimentation velocity; format: binding; settings: for s(P2H2) / s(PH): uncorrected
PKR [4] = molecular target: T1, PKR; experiment: PKR autophosphorylation activation assay; format: biochemical; settings: 100 nM PKR, P50 buffer, 0.4 mM ATP, 20 min, 32 °C
In short: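 Autophosphorylation of 100 nM PKR with heparin oligosaccharide activators over a concentration range. P50 buffer: 20 mM Hepes pH 7.5, 50 mM KCl, 5 mM MgCl2, 0.1 mM TCEP. Reactions contained 0.4 mM ATP plus 2 μCi [γ-32P]ATP and ran 20 min at 32 °C. Background autophosphorylation without activator and a 40-bp dsRNA (100 nM) served as references.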

PKR [5] = molecular target: T1, PKR; experiment: analytical ultracentrifugation; settings: cited from earlier work
PKR [6] = molecular target: T1, PKR; settings: cited from earlier work
[7] = molecular target: the molecule itself; experiment: sedimentation velocity analytical ultracentrifugation
[8] = Model A with L22 fixed equal to L20, SV

T1 sequence (P19525 whole entry): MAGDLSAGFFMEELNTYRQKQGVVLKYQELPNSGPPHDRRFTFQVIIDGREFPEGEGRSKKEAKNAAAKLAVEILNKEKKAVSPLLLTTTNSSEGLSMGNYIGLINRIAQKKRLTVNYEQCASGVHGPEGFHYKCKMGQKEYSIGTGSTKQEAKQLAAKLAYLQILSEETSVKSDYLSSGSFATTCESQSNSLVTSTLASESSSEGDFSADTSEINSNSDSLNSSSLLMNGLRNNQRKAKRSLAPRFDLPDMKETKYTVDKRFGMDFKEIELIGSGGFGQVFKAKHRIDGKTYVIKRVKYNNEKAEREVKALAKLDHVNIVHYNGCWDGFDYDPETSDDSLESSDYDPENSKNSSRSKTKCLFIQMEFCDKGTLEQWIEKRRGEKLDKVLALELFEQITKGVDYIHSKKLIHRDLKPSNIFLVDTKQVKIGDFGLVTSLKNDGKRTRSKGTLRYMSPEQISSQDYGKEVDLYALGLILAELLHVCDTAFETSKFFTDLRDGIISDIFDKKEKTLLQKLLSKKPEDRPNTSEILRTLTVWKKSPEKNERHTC

Fold weaker binding affinity than dp8 (PKR [1]): ~150 fold
Kd (PKR [1]; BODIPY-labeled oligosaccharide, 75 mM NaCl): 32.6 ± 7.4 µM
Molecule: heparin disaccharide [dp2]

Kd (PKR [2]): 0.262 ± 0.021 µM
Enhancement of PKR dimerization affinity (PKR [3]): about 4 fold
g(s*) peak maximum (PKR [3]; 60 μM dp8, 2 μM PKR): ~ 4.0 S
g(s*) peak maximum (PKR [3]; 60 μM dp8, 16 μM PKR): about 4.4 S
s(P2H2) (PKR [3]; [8]): 6.21 Svedbergs
s(PH) (PKR [3]; [8]): 4.14 Svedbergs
s(P2H2) (PKR [3]; Model A, SV): 5.98 Svedbergs
s(PH) (PKR [3]; Model A, SV): 3.98 Svedbergs
Frictional ratio f/f0 of PKR upon binding of dp8 (PKR [3]; decrease from 1.56 for free PKR monomer): 1.47
Activation of PKR autophosphorylation (PKR [4]): stimulated
Kd (PKR [1]; 15 nM labeled heparin oligosaccharide, 75 mM NaCl, 20 °C, hyperbolic fit): 0.224 µM
Kd (PKR [1]; 100 mM NaCl): 2.61 ± 0.05 µM
Kd (PKR [1]; 125 mM NaCl): 19 ± 1.9 µM
Molecule: heparin octasaccharide [dp8]

Molecule: PKR (from UniProt P19525)
Kd (PKR [5]): 500 µM

Activation of PKR autophosphorylation (PKR [4]): stimulated
Molecule: heparin hexasaccharide [dp6]
Activation of PKR, relative activity in earlier studies (PKR [6]): considerably less active than dp8

B1: PKR (protein)
chain: AGDLSAGFFMEELNTYRQKQGVVLKYQELPNSGPPHDRRFTFQVIIDGREFPEGEGRSKKEAKNAAAKLAVEILNKEKKAVSPLLLTTTNSSEGLSMGNYIGLINRIAQKKRLTVNYEQCASGVHGPEGFHYKCKMGQKEYSIGTGSTKQEAKQLAAKLAYLQILSEETSVKSDYLSSGSFATTCESQSNSLVTSTLASESSSEGDFSADTSEINSNSDSLNSSSLLMNGLRNNQRKAKRSLAPRFDLPDMKETKYTVDKRFGMDFKEIELIGSGGFGQVFKAKHRIDGKTYVIKRVKYNNEKAEREVKALAKLDHVNIVHYNGCWDGFDYDPETSDDSLESSDYDPENSKNSSRSKTKCLFIQMEFCDKGTLEQWIEKRRGEKLDKVLALELFEQITKGVDYIHSKKLIHRDLKPSNIFLVDTKQVKIGDFGLVTSLKNDGKRTRSKGTLRYMSPEQISSQDYGKEVDLYALGLILAELLHVCDTAFETSKFFTDLRDGIISDIFDKKEKTLLQKLLSKKPEDRPNTSEILRTLTVWKKSPEKNERHTC
Kd [7]: 404 µM
